Assay results taken from ChEMBL document CHEMBL2384966, “Probes for narcotic receptor mediated phenomena. 47. Novel C4a- and N-substituted-1,2,3,4,4a,9a-hexahydrobenzofuro[2,3-c]pyridin-6-ols” (Bioorg Med Chem, 2013).
pKi: −log10 of the molar value. Active and inactive are the calls of the source. No cut-off for these calls is given here.

Tests used:
[1] = molecular target: T1, Delta-type opioid receptor (Homo sapiens, UniProt P41143); assay: Binding affinity to delta opioid receptor (unknown origin)
T1 sequence (P41143 whole entry): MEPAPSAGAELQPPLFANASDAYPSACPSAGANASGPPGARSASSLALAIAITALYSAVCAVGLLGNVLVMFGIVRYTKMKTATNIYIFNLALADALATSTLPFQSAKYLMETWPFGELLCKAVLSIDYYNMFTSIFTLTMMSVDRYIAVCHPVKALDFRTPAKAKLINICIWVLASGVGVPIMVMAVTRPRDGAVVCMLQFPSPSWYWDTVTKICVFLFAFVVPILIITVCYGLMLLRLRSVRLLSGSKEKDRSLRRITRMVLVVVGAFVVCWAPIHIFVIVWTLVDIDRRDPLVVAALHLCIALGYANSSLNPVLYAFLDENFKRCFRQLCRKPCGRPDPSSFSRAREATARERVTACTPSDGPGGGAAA

[2] = molecular target: T2, Kappa-type opioid receptor (Homo sapiens, UniProt P41145); assay: Binding affinity to kappa opioid receptor (unknown origin)
T2 sequence (P41145 whole entry): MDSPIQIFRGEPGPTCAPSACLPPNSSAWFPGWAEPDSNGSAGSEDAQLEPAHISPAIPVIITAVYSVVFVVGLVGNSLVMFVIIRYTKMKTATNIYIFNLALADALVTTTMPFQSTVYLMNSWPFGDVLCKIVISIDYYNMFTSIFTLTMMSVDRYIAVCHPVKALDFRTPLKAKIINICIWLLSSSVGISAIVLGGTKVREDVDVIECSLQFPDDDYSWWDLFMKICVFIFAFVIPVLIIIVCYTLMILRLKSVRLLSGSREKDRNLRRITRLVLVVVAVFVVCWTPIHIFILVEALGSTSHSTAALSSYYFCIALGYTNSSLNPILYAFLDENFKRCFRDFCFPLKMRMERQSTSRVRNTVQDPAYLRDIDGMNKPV

Mu-type opioid receptor [3] = molecular target: T3, Mu-type opioid receptor (Homo sapiens, UniProt P35372); assay: Binding affinity to mu opioid receptor (unknown origin)
T3 sequence (P35372 whole entry): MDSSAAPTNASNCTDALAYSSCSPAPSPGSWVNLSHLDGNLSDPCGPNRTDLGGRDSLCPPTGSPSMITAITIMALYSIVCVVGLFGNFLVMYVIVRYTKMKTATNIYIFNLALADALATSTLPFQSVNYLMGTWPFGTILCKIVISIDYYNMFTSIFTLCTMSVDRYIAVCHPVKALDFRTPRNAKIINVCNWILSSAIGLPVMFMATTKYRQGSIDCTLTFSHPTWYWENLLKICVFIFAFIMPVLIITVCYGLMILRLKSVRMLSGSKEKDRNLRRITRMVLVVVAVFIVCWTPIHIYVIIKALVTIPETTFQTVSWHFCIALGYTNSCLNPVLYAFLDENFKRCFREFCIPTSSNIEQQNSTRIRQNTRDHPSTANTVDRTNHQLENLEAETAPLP

[4] = molecular target: T2, Kappa-type opioid receptor; assay: Displacement of [3H]U69,593 from human recombinant kappa opioid receptor expressed in CHO cell membranes after 2 hrs by liquid scintillation counting analysis; type: cell-based
[5] = molecular target: T1, Delta-type opioid receptor; assay: Displacement of [3H]DADLE from human recombinant delta opioid receptor expressed in CHO cell membranes after 2 hrs by liquid scintillation counting analysis
Procedure, shortened: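 Human DOR stably expressed in CHO cells; washed membranes (~30 µg protein/tube) incubated with ~2 nM [3H]DADLE and 10 drug concentrations in 50 mM Tris-HCl pH 7.4 with protease inhibitors, 2 h at 25 °C. Levallorphan defined nonspecific binding.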

Mu-type opioid receptor [6] = molecular target: T3, Mu-type opioid receptor; assay: biochemical; type: cell-based, CHO
Homo sapiens [7] = organism: Homo sapiens; assay: Selectivity ratio of Ki for human recombinant kappa opioid receptor to Ki for human recombinant delta opioid receptor
Homo sapiens [8] = organism: Homo sapiens; assay: Selectivity ratio of Ki for human recombinant kappa opioid receptor to Ki for human recombinant mu opioid receptor
Homo sapiens [9] = organism: Homo sapiens; assay: Selectivity ratio of Ki for human recombinant mu opioid receptor to Ki for human recombinant delta opioid receptor
[10] = molecular target: T1, Delta-type opioid receptor; assay: Antagonist activity at human recombinant delta opioid receptor expressed in mouse/rat NG108-15 cell membranes assessed as inhibition of SNC80-induced [35S]GTPgammaS binding by liquid scintillation counting analysis; type: functional
[11] = molecular target: T1, Delta-type opioid receptor; assay: Partial agonist activity at human recombinant delta opioid receptor expressed in mouse/rat NG108-15 cell membranes assessed as stimulation of [35S]GTPgammaS binding after 3 hrs by liquid scintillation counting analysis; type: functional
Procedure, shortened: (§1)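 DOR function measured in NG108-15 neuroblastoma-glioma membranes. Incubated with drug, GDP and 50 pM final [35S]GTPγS in 50 mM Tris-HCl pH 7.4, 100 mM NaCl, 10 mM MgCl2, 1 mM EDTA, 1 mM DTT, 0.1% BSA, 3 h at 25 °C. Unlabelled GTPγS defined nonspecific binding. Bound label collected on GF/B filters and scintillation counted; ED50 and Emax reported.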

[12] = molecular target: T1, Delta-type opioid receptor; assay: Partial agonist activity at human recombinant delta opioid receptor expressed in mouse/rat NG108-15 cell membranes assessed as stimulation of [35S]GTPgammaS binding after 3 hrs by liquid scintillation counting analysis relative to SNC80; type: functional; procedure, shortened: as §1

For `CC[C@@]12CCN(CC3CC3)C[C@@H]1Oc1ccc(O)cc12`, the pKi [1] was 7.28, the pKi [2] was 7.47 and the pKi (Mu-type opioid receptor [3]) was 8.40.

Compound `CC[C@@]12CCN(CCc3ccccc3)C[C@@H]1Oc1ccc(O)cc12` has a pKi (Mu-type opioid receptor [3]) of 9.05.

With `CN1CC[C@@]2(Cc3ccccc3)c3cc(O)ccc3O[C@H]2C1` (racemic) the pKi [4] was 5.54, the pKi [5] was 7.19 and the pKi (Mu-type opioid receptor [6]) was 7.22.

With `CN1CC[C@@]2(CCc3ccccc3)c3cc(O)ccc3O[C@H]2C1` (racemic) the pKi [4] was 5.45, the pKi [5] was 6.26 and the pKi (Mu-type opioid receptor [6]) was 7.18.

With `CC[C@@]12CCN(C)C[C@@H]1Oc1ccc(O)cc12` (racemic) the Ratio Ki (Homo sapiens [7]) was over 23, the Ratio Ki (Homo sapiens [8]) was over 263 and the Ratio Ki (Homo sapiens [9]) was 0.09. The pKi [4] was under 5.30, the pKi [5] was 6.67 and the pKi (Mu-type opioid receptor [6]) was 7.72.

`CCCC[C@@]12CCN(C)C[C@@H]1Oc1ccc(O)cc12` (relative stereo) showed a Ratio Ki (Homo sapiens [7]) of 9, a Ratio Ki (Homo sapiens [8]) of 20 and a Ratio Ki (Homo sapiens [9]) of 0.5.

Work on `CN1CC[C@@]2(C)c3cc(O)ccc3O[C@H]2C1` (relative stereo) yielded a Ratio Ki (Homo sapiens [7]) of over 0.4, a Ratio Ki (Homo sapiens [8]) of over 10 and a Ratio Ki (Homo sapiens [9]) of 0.04.

`CN1CC[C@@]2(CCCCCc3ccccc3)c3cc(O)ccc3O[C@H]2C1` (relative stereo) gave a Ke [10] of over 200 nM, a Ratio Ki (Homo sapiens [7]) of 0.95 and a Ratio Ki (Homo sapiens [8]) of 3. For the same compound, the Ratio Ki (Homo sapiens [9]) was 0.4.

`CN1CC[C@@]2(CCc3ccc(F)cc3)c3cc(O)ccc3O[C@H]2C1` (relative stereo) showed a Ratio Ki (Homo sapiens [7]) of 22, a Ratio Ki (Homo sapiens [8]) of 17 and a Ratio Ki (Homo sapiens [9]) of 1.3.

`CN1CC[C@@]2(CCc3ccccc3F)c3cc(O)ccc3O[C@H]2C1` (relative stereo) showed a Ke [10] of 29 nM.

With `Oc1ccc2c(c1)[C@]1(CCc3ccccc3)CCN(CC3CC3)C[C@@H]1O2` (relative stereo) the ED50 [11] was “inactive”.

Work on `Oc1ccc2c(c1)[C@]1(CCc3ccccc3)CCN(CCc3ccc(C(F)(F)F)cc3)C[C@@H]1O2` (relative stereo) yielded a Ke [10] of 827 nM and an Emax [12] of 46%.

Work on `Oc1ccc2c(c1)[C@]1(CCc3ccccc3)CCN(CCc3ccc(F)cc3)C[C@@H]1O2` (relative stereo) yielded a Ke [10] of 213 nM and an Emax [12] of 29%.

`Oc1ccc2c(c1)[C@]1(CCc3ccccc3)CCN(CCc3cccc(C(F)(F)F)c3)C[C@@H]1O2` (relative stereo) showed a Ke [10] of 455 nM.

Work on `Oc1ccc2c(c1)[C@]1(CCc3ccccc3)CCN(CCc3ccccc3)C[C@@H]1O2` (relative stereo) yielded a Ke [10] of 258 nM and an Emax [12] of 29%.

For `Oc1ccc2c(c1)[C@]1(CCc3ccccc3)CCN(CCc3ccccc3C(F)(F)F)C[C@@H]1O2` (relative stereo), the Ratio Ki (Homo sapiens [7]) was 14, the Ratio Ki (Homo sapiens [8]) was 11 and the Ratio Ki (Homo sapiens [9]) was 1.3.

`Oc1ccc2c(c1)[C@]1(CCc3ccccc3)CCN(CCc3ccccc3F)C[C@@H]1O2` (relative stereo) was tested, and the Ke [10] was 37 nM and the ED50 [11] was “inactive”.
